# Experimental data reported in the EternaBench riboswitch data.
# Tested on: MS2 coat protein
# Test: apparent Kd, MS2 coat protein; higher = weaker binding; RNA-MaP array; FMN 200 µM where present
# Procedure, shortened: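 On Illumina sequencing-chip clusters, designs were transcribed by stalled E. coli RNA polymerase and titrated with SNAP-549-labelled MS2 coat protein (0.7 or 1.5 nM, doubling to 3 µM), without and then with constant ligand, in 100 mM Tris-HCl pH 7.5, 80 mM KCl, 4 mM MgCl2, BSA, DTT, yeast tRNA and Tween-20. Apparent Kd is the median of filtered per-cluster curve fits to green signal normalised to red-channel RNA signal and control-cluster median Fmax.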
# [1] = designed as: ON switch for flavin mononucleotide, no ligand
# [2] = ligand present: flavin mononucleotide, designed as: ON switch for flavin mononucleotide
# [3] = designed as: OFF switch for flavin mononucleotide, no ligand
# [4] = ligand present: flavin mononucleotide, designed as: OFF switch for flavin mononucleotide
Sequence,apparent Kd [1],apparent Kd [2],apparent Kd [3],apparent Kd [4]
AGCUACGUUUCGUAGCAGUGUCAUCGAGAAGGCCUUAUAACAUGAGGAUCACCCAUGUUUGCAUGGGAGGAUAUCGAUGAUACA,20.1 nM,5.63 nM,–,–
AGCUACGUUUCGUAGCAGUGUCAUCGAGAAGGCUCAUAUACAUGAGGAUCACCCAUGUUUUCAUGGGAGGAUAUCGAUGAUACA,108 nM,8.76 nM,–,–
AGCUAGGUAGGAUAUGCGUAAAUGUCGAAAGACGUAUUGGGACAUGAGGAUCACCCAUGUAGAAGGAUCUAGCA,–,–,39.3 nM,55.7 nM
AGCUAGUCAGGAUAUACGAAAAUGUCAGAAGCUGAGAAGGGACAUGAGGAUCACCCAUGUAGAAGGGACUAGCA,–,–,57.5 nM,299 nM
AGCUAGUCAGGAUAUACGAACAUGUCAAAAGACGAGAACGGACAUGAGGAUCACCCAUGUAGAAGGGACUAGCA,–,–,55 nM,325 nM
AGCUAGUCAGGAUAUACGAACAUGUCAAAAGACGUGAAGGGACAUGAGGAUCACCCAUGUAGAAGGGACUAGCC,–,–,26.7 nM,170 nM
AGCUAGUCAGGAUAUACGAGAACGAACGAAGCAGUGAAGGGACAUGAGGAUCACCCAUGUAGAAGGGACUAGCA,–,–,36 nM,82.6 nM
AGCUAGUGAGGAUAUACGAACAUGUCAAAAGACGUGAGGGAACAUGAGGAUCACCCAUGUAGAAGGCACUAGCA,–,–,38.8 nM,33 nM
AGCUGGAGAGGAUAUACGUAAGUGAAAAAAGUCUGAUAACUACAUGAGGAUCACCCAUGUAGAAGGCUCUGGCA,–,–,19.3 nM,33.2 nM
AGCUGGUGACAGCAUCGAGCUAAACAUGAGGAUCACCCAUGUAGAAGGCUGUACGGUUACCGUACAGAGGAUAUACAUAGCUCG,–,–,6.11 nM,6.3 nM
AGCUGUGACGUUACAGUUCCGUUACAUGAGGAUCACCCAUGUCAGGAUAUAUGCACUCUUGAAUCAUAGAAGGGACAGAGGUGG,–,–,161 nM,157 nM
AGCUGUGGCAGAGGAUAUACAAUCCUAAUCCAUUGCAAAUAGCGAUGGACAUGAGGAUCACCCAUGUAGAAGGCUGUCUCAGCA,–,–,297 nM,65.2 nM
AGCUGUGGCCGAGGAUAUCUAAACUCAAUAACCGAAAUAUAAUCGGACAUGAGGAUCACCCAUGUAGAGAAGGCGGUCUCAGCA,–,–,34.1 nM,71.8 nM
AGGAAGUAAGGAUAUGCUGCUCGUCACUUGCGUGAUGAGUAGCAGAAGGUACAUGAGGAUCACCCAUGUAAAAA,–,–,23.7 nM,18.5 nM
AGGAUGUUAGGAUAUCGGAUAUGCUGGAGGAGGUGGAUUUACGAGAAGGAACAUGAGGAUCACCCAUGUUGGAG,–,–,22.5 nM,25.1 nM
AGGAUUGUGCUAGGAUAUCCAGGUUUGCAACAAGGAGAAGGAGCACAUGAGGAUCACCCAUGUUCUCAAAGGCCAUGGCAAUAA,–,–,23.4 nM,84.2 nM
AGGGUAUGAACAUGAGGAUCACCCAUGUACUAGGAAACAAAUGAGGAUAUCGAUAGCAAAGCUAUCGAGAAGGCAUGGGACCCU,224 nM,51.8 nM,–,–
AGGUAACAUGAGGAUCACCCAUGUCAGGAUAUCAGUAAGAUUAGAAUAGAGUAGAGGAUGAGAAGGGACUAUAU,–,–,47 nM,41.8 nM
AGGUACGGUCGAUCAUACCAAGGUAGAAGGCGACUGGGAAUGUGAGACAUGAGGAUCACCCAUGUCGAGGAUAUACCUGAAAGU,–,–,192 nM,27.4 nM
AGGUAGUCAGGAUAUUAGUGGUAGAGGGAUAACUUUAUUGUUGAGAAGGGACAUGAGGAUCACCCAUGUUUUGU,–,–,26.3 nM,32.5 nM
AGGUCAACCACAGGAUAUGGCUAGCAUAGCUAGCCAGAAGGGUGGUCGUAACUAUGUAAAUACAUGAGGAUCACCCAUGUAUCC,134 nM,25.4 nM,–,–

Sequence,apparent Kd [1],apparent Kd [2],apparent Kd [3],apparent Kd [4]
AGGUGACAUGAGGAUCACCCAUGUAAGGAUAUACGGUUAGUGGAGAGAGGGAAAAGAGGUAGAAGGUACGGAGC,–,–,266 nM,142 nM
AGGUGUAGAGGAUAUCGAGUUCUUUACAUGAGGAUCACCCAUGUCCUGGGCACCCAGGACUGAGAAGGCUACACCA,–,–,478 nM,180 nM
AGUAACAGAGGAUAUACUAUUUUAUGUAUUUAUUAUUUUGAACAUGAGGAUCACCCAUGUAGAAGGCUGAAUAA,–,–,27.1 nM,22 nM
AGUAAGAUGCAGAAGGUGUCAGCGAGAGCUACGACAUGAGGAUCACCCAUGUACUAGGUAGAGUACAAGGAUAUGCAUCUUACA,324 nM,24.6 nM,–,–
AGUAAGAUGCAGAAGGUGUUAGCUAGAGCUACGACAUGAGGAUCACCCAUGUACAAAAGCCCGUACAAGGAUAUGCAUCUUACA,4.46 nM,4.21 nM,–,–
AGUAAGAUGCAGAAGGUGUUAGCUAGAGCUACGACAUGAGGAUCACCCAUGUACUAAAACCCGUACAAGGAUAUGCAUCUUACA,8.17 nM,6.47 nM,–,–
AGUACGUCAGGAUAUCUGAUGUCUAACUUCGGUUAGACAUCAGAGAAGGGACAUGAGGAUCACCCAUGUACUAG,–,–,38.7 nM,42.6 nM
AGUACUACAGGAUAUACGAGGGAGGUCCACGUGACCCUUCUACAUGAGGAUCACCCAUGUAGAAGGGUAGUACA,–,–,13.9 nM,13.9 nM
AGUACUCAAAGAGUACCCAUACGGACAUGAGGAUCACCCAUGUAGGAUAUGCUACUCAAAGAGUAGUAGAAGGACAUAUACCUC,–,–,8.91 nM,15.7 nM
AGUACUCAAAGAGUACCCAUACGGACAUGAGGAUCACCCAUGUAGGAUAUGCUACUCAAAGAGUAGUAGAAGGACAUAUUCCUC,–,–,9.52 nM,20.3 nM
AGUAGAUCAGGAUAUACAUAAAUGAUAAUUAUGUAACUUCUACAUGAGGAUCACCCAUGUAGAAGGGAUCUACA,–,–,12.6 nM,13.1 nM
AGUAGAUCAGGAUAUACGUAAAUGGUAAUUAUGUAACUUCUACAUGAGGAUCACCCAUGUAGAAGGGAUCUACA,–,–,13.6 nM,13.4 nM
AGUCAGACAGGAUAUACGUGAGUGGAAAAAGUAUGUCCACUACAUGAGGAUCACCCAUGUAGAAGGGUCUGACA,–,–,17.7 nM,14.7 nM
AGUCAGAGCAGAGGAUAUAUACAUGAGGAUCACCCAUGUGACUGACUAUGCUAGAAAUAGCAUGUAUAGAAGGCUGCUCUGACA,–,–,85 nM,223 nM
AGUCAUACAGGAUAUACAUGAGGAUCACCCAUGUUUAUCCUAAAAAAGUGAUCCUCAUGUAGAAGGGUAUGACA,–,–,15.2 nM,18.9 nM
AGUCGGAGCGGAGGAUAUACAUGAGGAUCACCCAUGUAAUAAAGUGAAGCCUGGAAACAGGCAAUGUAGAAGGCUGCUCCGACA,–,–,11 nM,74.8 nM
AGUCGGCAUGAGAAGGGUUACAUGAGGAUCACCCAUGUGAUCAAAUCGUUAACAGGAUAUCAGGCGUCGGGCUUUACCCGGAGG,–,–,19.5 nM,125 nM
AGUCUCACUGAAGGAUAUGCAGGGUUUCAAGGGUUUCCUGCGACAUGAGGAUCACCCAUGUAAAUGCAGAAGGUCAGGACCCAA,–,–,6.63 nM,32.8 nM
AGUGCCUCGAGAGGAUAUAUACAUGAGGAUCACCCAUGUAACGAGGUGGAAACACCUCGAAAUGUAUAGAAGGCUCGAGGCACA,–,–,28.4 nM,50 nM
AGUGCGAUGGGAGGAUAUCAUGGUCUAAUUAAUAAAAGGAUCACAUGAGGAUCACCCAUGUGUCAUGAGAAGGCCCUCGAGACC,74.2 nM,11.2 nM,–,–
AGUGGGCUAGGAUAUCGAUGAACUCACAUGAGGAUCACCCAUGUGUCUUUGGUGGGCGCACGAGAAGGAGUAAGAU,–,–,40.4 nM,43.3 nM
